Bioassay records: PubChem, The Scripps Research Institute Molecular Screening Center
GPR7 antag = blocks human GPR7 receptor signaling. GPR7-expressing cells, fluorescence antagonist assay. 290,000 tested, 1.1% active. inhibition, % at 4.4 µM. P48145; in the data active means inhibition above about 16%, passing the limit was not always enough;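 further: cells stimulated with the agonist NPW; 0% = agonist with vehicle and 100% = vehicle without agonist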
CHO parental Ca = counter-screen for OX1R antagonists: effect in parental CHO cells | 330,000 tested, 0.63% active | inhibition, % at 5.6 µM | AID 463079 | parental CHO-K1, ATP-induced calcium, Fluo-8 fluorescence;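 active means inhibition above that plate's mean sample inhibition plus 3 SD, cut at about 26% in these data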;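 further: 0% = ATP-challenged DMSO wells and 100% = DMSO wells without ATP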
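Assay system: untransfected parental CHO cell line. Also added: ATP agonist challenge. Dosing: one dose, 5.6 µM nominal. Measured by: Fluo-8 fluorescence. Read-out: % inhibition. Benchmarks: ATP wells versus no-ATP DMSO wells. Repeats: no replicates.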
GalR3 antagonist = antagonists of human GalR3 | O60755 | HEK293 GalR3-CNG cAMP membrane potential fluorescence; galR3 body fused to GalR1 C-terminus | inhibition, % at 3 µM | 360,000 tested, 0.44% active | AID 651719;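 active means inhibition above the screen-wide average plus 3 SD, cut at about 13% in these data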;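 further: forskolin and galanin both at EC90 stimulate the cells; cAMP rise reported by CNG channel membrane potential dye signal; 0% = forskolin plus galanin with DMSO and 100% = forskolin alone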
OX1R antag-1 = blocks the human orexin 1 receptor; inhibition, % at 5 µM; 330,000 tested, 0.43% active; O43613; CHO/OX1R cells, Fluo-8 calcium fluorescence, orexin A;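 active means inhibition above its plate's threshold, mean inhibition of all tested compounds on the plate plus 3 SD, cut at about 37% in these data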;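 further: 0% = orexin A challenge wells and 100% = SB-334867-A antagonist wells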
Target sequence (O43613 whole entry, looked up): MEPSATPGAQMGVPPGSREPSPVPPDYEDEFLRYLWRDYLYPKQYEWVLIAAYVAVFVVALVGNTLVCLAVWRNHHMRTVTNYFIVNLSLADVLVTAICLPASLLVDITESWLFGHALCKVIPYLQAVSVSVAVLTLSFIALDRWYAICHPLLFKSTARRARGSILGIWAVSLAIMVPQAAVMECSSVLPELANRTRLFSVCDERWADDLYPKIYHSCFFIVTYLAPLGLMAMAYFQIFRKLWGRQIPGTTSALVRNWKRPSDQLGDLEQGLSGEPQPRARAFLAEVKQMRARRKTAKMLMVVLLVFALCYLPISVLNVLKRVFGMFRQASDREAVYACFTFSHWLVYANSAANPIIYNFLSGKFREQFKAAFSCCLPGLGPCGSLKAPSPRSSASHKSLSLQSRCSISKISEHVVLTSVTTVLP
OX1R antag-2 = antagonists of human orexin 1 receptor (OX1R). inhibition, % at 6.6 µM. OX1R-expressing cells, FRET antagonist read-out. AID 485270. O43613. 330,000 tested, 1.8% active; in the data active means inhibition mostly above about 38%, no sharp cut-off; inactive means mostly below about 40%;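 further: 0% = agonist challenge alone and 100% = reference antagonist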
Numbers without * were called inactive; x = no result shown. Only some compounds are listed: those with a hit (about 3.1% of all), similar ones and a draw of the others.

SMILES	GPR7 antag	CHO parental Ca	GalR3 antagonist	OX1R antag-1	OX1R antag-2
COc1ccc2cc3cc(C(=O)N4CCCCCC4)oc3nc2c1	5	-10	x	2	57*
O=C(O)c1ccccc1N1C(=O)c2cccc3cccc(c23)C1=O	-5	-3	-6	-13	66*
COc1ccc(OC)c(-n2c(Cn3c(-c4ccccn4)nc4ccccc43)n[nH]c2=S)c1	-5	-13	-3	4	59*
CCOc1ccc(N(C)c2ccc(/C=C3/SC(=S)NC3=O)cc2)cc1	27	26*	-11	33*	5
NC(=O)c1ccccc1NC(=O)/C=C/C(=O)O	-6	-4	1	-14	13
COc1cc(C(=O)N/N=C/c2ccc3c(c2)c2ccccc2n3C)ccc1O	-19	x	2	x	x
CCCOC(=O)c1ccc(Oc2c(-c3ccc(O)cc3O)n[nH]c2C)cc1	-12	50*	-2	4	2
O=C1C2C3C=CC(C4CC34)C2C(=O)N1/N=C/c1ccc([N+](=O)[O-])o1 (centres undefined)	-7	-5	-4	-11	57
CCCCc1c(-c2ccccc2OC)ncn1C1CCCCC1	x	x	-6	x	x
C/C(=N\N=c1/sc2ccccc2n1C)c1ccc(N2CCOCC2)cc1	-8	-12	-5	-28	24
CC(C)n1c(NCCc2ccccc2)nc2c1c(=O)n(C)c(=O)n2C	-9	39*	-4	7	27
COC(=O)c1nc2nc(-c3cccs3)cc(C(F)(F)F)n2n1	-5	-4	-3	-5	77*
c1ccc(NCc2nc3ccccc3n2CCOc2ccccc2)cc1	0	-20	-4	12	68*
CSCCC(C(=O)NCc1ccccc1)n1c(C2CCN(C(C)=O)CC2)nc2ccccc21 (centres undefined)	x	x	-3	x	x
N#C/C(=C(/O)c1ccccc1F)c1nc2cc(C(F)(F)F)ccc2s1	-9	-7	-3	-6	29
O=C(COC(=O)C1CCN(S(=O)(=O)c2ccc(Cl)c(C(F)(F)F)c2)CC1)NCc1ccco1	x	42*	-2	-19	18
CCN1C(=O)[C@H]2[C@@H](c3ccc(C(F)(F)F)cc3)N[C@]3(CCCN(Cc4ccc(C)cc4)C3=O)[C@H]2C1=O	x	x	-7	x	x
CC1=NN(c2ccccc2)C(=O)/C1=C/C=C/C=C/N(C)C	1	2	-4	9	73*
O=C(NCCOc1ccccc1)c1ccc2c(c1)S(=O)(=O)c1cc(Cl)ccc1C2=O	x	-21	3	-16	12
C[C@@H](NC(=O)[C@@H]1CCCN1C(=O)[C@@H]1CCCN1C(=O)c1cccc(Cl)c1)c1ccccc1	x	x	3	x	x
O=C(CCc1nnc(C2CCCCC2)o1)N1CCN(c2ccccc2F)CC1	-10	46*	4	-24	22
CC(=O)OC[C@]1(OC(C)=O)C[C@@]23CC[C@H]4[C@@](C)(CCC[C@@]4(C)C(=O)O)[C@@H]2CC[C@@H]1C3	1	3	-1	3	8
COc1ccc(C)cc1Nc1n[n+](-c2ccccc2)c(-c2c(Cl)cccc2Cl)s1	26	38*	-9	2	44
CN(CCCC(=O)NCc1ccco1)S(=O)(=O)c1ccccc1	16*	-6	-3	0	5
CCCn1c(=O)[nH]c(=O)c2c1nc(-c1cc([N+](=O)[O-])ccc1Cl)n2CCOC	-8	-21	-4	-24	41*
SMILES	GPR7 antag	CHO parental Ca	GalR3 antagonist	OX1R antag-1	OX1R antag-2
CN(C)/C=C1\C=C2C(=O)c3ccccc3N2C1=O	6	50*	0	46*	10
CCCNC(=O)c1cc(C2CCCCN2C(=O)OCC(C)C)on1 (centres undefined)	x	x	3	x	x
CC(C)CNC(=S)N1CCN(c2nc(-c3ccc(Cl)cc3)cs2)CC1	-7	39*	-11	-1	34
CN=C(Nc1cc(C)nn1CCC#N)c1ccc(F)cc1	-2	-6	-3	-15	4
CN(C)c1ccc(/C=C/C(=O)c2ccc3c(c2)OCO3)cc1	x	48*	-6	112*	11
O=C(Nc1cccc(-c2nc3ncccc3o2)c1)c1ccccc1	-21	-22	-10	-10	56*
COc1cc(OC)cc(C(=O)Nc2ccc(NC(=O)c3ccco3)c(Cl)c2)c1	25*	-14	-6	-29	24
CC(C)c1ccc(NC(=O)C(c2ccc3c(c2)OCO3)N2CCC3(CC2)OCCO3)cc1 (centres undefined)	0	-22	-4	-5	30
N=C(N)c1ccc(/C=C/c2ccc(C(=N)N)cc2O)cc1	-9	-7	-2	-7	46*
O=C1NC(=O)C(=Cc2ccccc2[N+](=O)[O-])S1	x	x	-5	x	x
COCc1c(C(=O)OCc2nc(N)nc(Nc3ccccc3C)n2)oc2ccccc12	1	-25	-4	16	47*
CCCCC[n+]1ccn(C2=C([O-])c3ccccc3C(=O)/C2=N\S(=O)(=O)c2ccc(Br)cc2)c1	-13	-21	1	-37	14
Cc1ccc2c(c1)sc(-c1ccc(N(C)C)cc1)[n+]2C	19	42*	1	10	40*
O=C(NCCc1ccccc1)C(=O)NCCC1CCCCN1S(=O)(=O)c1ccccc1 (centres undefined)	x	5	-3	-8	38
COCCNC(=O)c1ccc2c(c1)C(=O)c1ccccc1-2	9	-10	-15	-20	37*
CN1/C(=C\C=C2/SC(=S)N(CC(=O)O)C2=O)C(C)(C)c2ccccc21	17	69*	-1	77*	34
COc1ccc(NC(=O)c2c(C(F)(F)F)nn(C)c2SCc2ccccc2Cl)cc1	-19	46*	-5	-20	6
O=C(Nc1cccc2cccnc12)c1ccc2c(c1)OCCO2	-6	-10	-4	11	67*
CN(C)S(=O)(=O)Oc1ccsc1C(=O)Nc1cccc(Cl)c1Cl	-1	46*	-2	-26	42
CN1CCn2cnc(C(=O)N3CCN(c4ccccc4)CC3)c2C1=O	x	x	1	x	x
COC(=O)[C@]1(C)CCC[C@@]2(C)C3CC[C@@]4(C)C[C@]3(CCC21)CC(=O)N4 (some centres undefined)	x	-9	-5	-3	-5
CCOC(=O)C1=CCN(S(=O)(=O)c2ccccc2Cl)C1c1ccc(Cl)cc1 (centres undefined)	x	x	-8	x	x
O=C(Nc1cccc(Cl)c1)c1cccc(Oc2ccc([N+](=O)[O-])cc2Cl)c1	-8	10	-3	-3	42
CCCCCCCC/C=C\CCCCCCCC(=O)NCCc1ccc(O)c(O)c1	x	36*	0	16	8
O=C(COC(=O)c1cc([N+](=O)[O-])ccc1N1CCOCC1)Nc1c(Cl)cccc1Cl	x	-5	-7	-27	54*
O=C(CCC(=O)N1CCOc2ccc(Cl)cc21)NCCCN1CCN(c2ccccc2F)CC1	4	-16	x	-23	21
O=C(N/N=C/c1ccc(F)cc1)c1ccccc1	2	-2	-7	-13	2
Cc1ccc(C(=O)OCC(=O)N(Cc2ccccc2)C(C)C)cc1C	x	-26	-3	9	36*
